Measurements gathered from unrelated publications.
Lines come from different studies, so protocols differ.
Target: Ephrin type-A receptor 2 (EPHA2, Homo sapiens, UniProt P29317)

N#Cc1ccccc1CSc1nnc2c(n1)[nH]c1ccccc12
remaining binding (binding, competition with immobilised ligand; 10 µM): 87%

COc1cnc(Nc2cccc(S(N)(=O)=O)c2)nc1N1CCN(c2ccccc2)CC1
remaining binding (binding, competition with immobilised ligand; 1 µM): 100%

C=CC(=O)N1CCC(C(=O)NCC(=O)N2CCN(c3nc(-c4cnc(N)nc4C(F)F)nc(N4CCOCC4)n3)CC2)CC1
remaining binding (binding, competition with immobilised ligand; 1 µM): 95%

CN(c1nccc(-c2cnn3ncccc23)n1)C1CC1
remaining binding (binding; 1 µM): 99%

FC(F)(F)Oc1cccc(-c2cnc3ccc(-c4ccncc4)nn23)c1
remaining binding (cell-free assay, competition with immobilised ligand; 5 µM): 80%

C[C@H]1CCN(c2nccc(-c3cnn4ncccc34)n2)C1
remaining binding (binding; 1 µM): 100%

Cc1cnc(Nc2ccc(C(=O)N3CCC(N4CCCC4)CC3)cc2)nc1-c1cc2ccccc2s1
remaining binding (binding, competition with immobilised ligand; 1 µM): 26%

CN(C)c1nccc(-c2cnn3ncccc23)n1
remaining binding (binding; 1 µM): 85%

Nc1cnc(N2CCc3cc(S(=O)(=O)Nc4c(F)cc(Cl)cc4F)cc(N4CCCC4=O)c32)nc1
remaining binding (cell-free assay, competition with immobilised ligand; 1 µM): 100%

c1cnn2ncc(-c3ccnc(N4CCC45COC5)n3)c2c1
remaining binding (binding; 1 µM): 94%

COc1ncc2cc3ccccc3nc2c1C#N
remaining binding (cell-free assay, competition with immobilised ligand; 5 µM): 96%

NS(=O)(=O)c1cc(NC(=O)Cc2ccccc2)ccc1Oc1cccc(Cl)c1
remaining binding (cell-free assay, competition with immobilised ligand; 1 µM): 91%

CN(CCCC(F)(F)F)c1nccc(-c2cnn3ncccc23)n1
remaining binding (binding; 1 µM): 82%

O=C(c1ccc(Nc2ncc(Cl)c(-c3ccc(Cl)s3)n2)cc1)N1CCC(N2CCCC2)CC1
remaining binding (binding, competition with immobilised ligand; 1 µM): 100%

C[C@H](c1ccc(F)cc1)N(Cc1cccc(C(=O)O)c1)C(=O)c1cnc2ccccc2c1
remaining binding (cell-free assay, competition with immobilised ligand; 1 µM): 100%

O=C(NCCCN1CCOCC1)c1ccc(Nc2nccc(-c3cc4ccccc4s3)n2)cc1
remaining binding (binding, competition with immobilised ligand; 1 µM): 72%

Nc1ncc2c(n1)-c1c([nH]c3ccc(C#CC4CC4)cc13)CCCC2
remaining binding (binding, competition with immobilised ligand; 1 µM): 100%

C[C@@H]1CN(c2ccc3ncc(-c4ccc5[nH]nc(C6CC6)c5c4)n3n2)C[C@H](C)O1
remaining binding (binding, competition with immobilised ligand; 50 nM): 86%

Cn1nc(C(=O)NCc2ccc(C(=O)O)cc2)cc1-c1ccc2[nH]ccc2c1
remaining binding (cell-free assay, competition with immobilised ligand; 0.1 µM): 95%

CCN1CCN(Cc2ccc(C(=O)Nc3ccc(C)c(Oc4ccc5c(c4)CC(=O)N5)c3)cc2C(F)(F)F)CC1
remaining binding (binding, competition with immobilised ligand; 1 µM): 73%

Cc1cc(C)c(-n2ccn3nc(-c4cccnc4)cc23)cc1NC(=O)c1cc(C#N)cc(S(F)(F)(F)(F)F)c1
remaining binding (cell-free assay, competition with immobilised ligand; 0.1 µM): 79.6%

O=C(NCC1CCOCC1)c1n[nH]cc1NC(=O)c1c(F)cccc1F
remaining binding (binding, competition with immobilised ligand; 1 µM): 100%

F[C@@H]1CCN(c2nccc(-c3cnn4ncccc34)n2)C1
remaining binding (binding; 1 µM): 100%

CO[C@@H](C)c1c(Nc2ccc([C@H](N(C)C(=O)C3CCS(=O)(=O)CC3)C(F)(F)F)cc2)cnc2cc(Cl)nn12
remaining binding (cell-free assay, competition with immobilised ligand; 1 µM): 100%

N[C@@H]1CCN(c2nccc(-c3cnn4ncccc34)n2)C1
remaining binding (binding; 1 µM): 100%

CCOCCn1cc(C(=O)Nc2ccc(-n3nc(-c4cccnc4)cc3C(F)(F)F)cn2)ccc1=O
remaining binding (cell-free assay, competition with immobilised ligand; 1 µM): 93%
